According to the M2OR odorant receptor database:
Positions count from the first letter of the chain named.

Columns and labels:
Conditions in all cases: stereoisomer not certain
OR2W1 (Homo sapiens) = biological target: T1, OR2W1 (Homo sapiens) (UniProt Q9Y3N9)
T1 sequence (whole entry): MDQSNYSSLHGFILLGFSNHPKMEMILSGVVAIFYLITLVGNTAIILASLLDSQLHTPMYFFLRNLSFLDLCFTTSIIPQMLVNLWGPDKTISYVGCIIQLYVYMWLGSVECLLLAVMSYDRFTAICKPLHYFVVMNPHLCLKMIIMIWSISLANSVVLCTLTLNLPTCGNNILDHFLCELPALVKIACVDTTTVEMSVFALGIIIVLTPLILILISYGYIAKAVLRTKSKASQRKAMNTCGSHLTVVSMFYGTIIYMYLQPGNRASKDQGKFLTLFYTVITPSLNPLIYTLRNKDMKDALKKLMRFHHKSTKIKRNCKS
In short: (§1)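 Each receptor–molecule pair is labelled responsive or non-responsive (inactive) according to whether the original authors judged the measured signal statistically different from baseline. The data were taken from the main text and supplementary material of published papers and checked for typos and inconsistencies. Assay methods differed by source, with transient luciferase assays in mammalian cell lines being common.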

OR2T34 (Homo sapiens) = biological target: T2, OR2T34 (Homo sapiens) (UniProt Q8NGX1)
T2 sequence (whole entry): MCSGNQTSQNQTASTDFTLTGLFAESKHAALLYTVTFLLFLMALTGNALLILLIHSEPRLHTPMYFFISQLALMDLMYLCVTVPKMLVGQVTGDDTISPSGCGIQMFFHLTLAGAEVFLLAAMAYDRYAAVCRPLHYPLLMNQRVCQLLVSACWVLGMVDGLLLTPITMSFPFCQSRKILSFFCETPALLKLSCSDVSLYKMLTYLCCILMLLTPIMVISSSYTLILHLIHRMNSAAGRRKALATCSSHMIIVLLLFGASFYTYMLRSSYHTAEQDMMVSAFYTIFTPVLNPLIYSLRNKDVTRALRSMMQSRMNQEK
In short: as §1

OR2T4 (Homo sapiens) = biological target: T3, OR2T4 (Homo sapiens) (UniProt Q8NH00)
T3 sequence (whole entry): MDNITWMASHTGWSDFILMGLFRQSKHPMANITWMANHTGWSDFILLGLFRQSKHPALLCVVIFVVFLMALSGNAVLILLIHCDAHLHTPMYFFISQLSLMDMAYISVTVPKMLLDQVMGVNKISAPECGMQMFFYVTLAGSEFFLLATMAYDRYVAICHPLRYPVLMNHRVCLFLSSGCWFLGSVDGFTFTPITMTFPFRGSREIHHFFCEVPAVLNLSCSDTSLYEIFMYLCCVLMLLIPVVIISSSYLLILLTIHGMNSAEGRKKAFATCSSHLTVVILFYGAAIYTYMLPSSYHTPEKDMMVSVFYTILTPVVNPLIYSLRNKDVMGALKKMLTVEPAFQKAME
In short: as §1

OR2W3 (Homo sapiens) = biological target: T4, OR2W3 (Homo sapiens) (UniProt Q7Z3T1)
T4 sequence (whole entry): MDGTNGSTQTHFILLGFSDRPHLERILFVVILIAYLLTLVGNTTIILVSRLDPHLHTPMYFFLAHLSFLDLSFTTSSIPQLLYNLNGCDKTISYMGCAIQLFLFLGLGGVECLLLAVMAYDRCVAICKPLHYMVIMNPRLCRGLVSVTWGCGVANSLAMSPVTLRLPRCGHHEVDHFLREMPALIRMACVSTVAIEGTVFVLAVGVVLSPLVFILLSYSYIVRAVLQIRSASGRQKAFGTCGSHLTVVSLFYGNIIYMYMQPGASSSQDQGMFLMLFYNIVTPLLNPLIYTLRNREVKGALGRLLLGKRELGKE
In short: as §1

OR2W1 [1] = tested on: T5, OR2W1
T5 sequence (whole entry): T1 sequence (whole entry) with D296N
In short: as §1

OR2W1 [2] = tested on: T6, OR2W1; remark: listed apart in the source
T6 sequence (whole entry): T1 sequence (whole entry) with M81V
In short: as §1

OR2T33 (Homo sapiens) = OR2T33 (Homo sapiens) (UniProt Q8NG76)
In short: as §1

OR2T35 (Homo sapiens) = OR2T35 (Homo sapiens) (UniProt Q8NGX2)
In short: as §1

OR2T5 (Homo sapiens) = OR2T5 (Homo sapiens) (UniProt Q6IEZ7)
In short: as §1

OR2T5 K13R K41M G45E = tested on: OR2T5 K13R K41M G45E
In short: as §1

OR2T5 K13R L134F = tested on: OR2T5 K13R L134F
In short: as §1

OR2T6 (Homo sapiens) = OR2T6 (Homo sapiens) (UniProt Q8NHC8)
In short: as §1

OR2T6 C23G = tested on: OR2T6 C23G
In short: as §1

OR2T7 = tested on: OR2T7
In short: as §1

OR2T8 (Homo sapiens) = OR2T8 (Homo sapiens) (UniProt A6NH00)
In short: as §1

OR2V1 (Homo sapiens) = OR2V1 (Homo sapiens) (UniProt Q8NHB1)
In short: as §1

OR2V2 (Homo sapiens) = OR2V2 (Homo sapiens) (UniProt Q96R30)
In short: as §1

OR2W1 G96V = tested on: OR2W1 G96V
In short: as §1

OR2W5P (Homo sapiens) = OR2W5P (Homo sapiens) (UniProt A6NFC9)
In short: as §1

OR2T7 (Homo sapiens) = OR2T7 (Homo sapiens) (UniProt P0C7T2)
In short: as §1
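Note: active if original authors judged signal statistically different from baseline.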

OR2T8 (Homo sapiens), sequence (A6NH00 whole entry): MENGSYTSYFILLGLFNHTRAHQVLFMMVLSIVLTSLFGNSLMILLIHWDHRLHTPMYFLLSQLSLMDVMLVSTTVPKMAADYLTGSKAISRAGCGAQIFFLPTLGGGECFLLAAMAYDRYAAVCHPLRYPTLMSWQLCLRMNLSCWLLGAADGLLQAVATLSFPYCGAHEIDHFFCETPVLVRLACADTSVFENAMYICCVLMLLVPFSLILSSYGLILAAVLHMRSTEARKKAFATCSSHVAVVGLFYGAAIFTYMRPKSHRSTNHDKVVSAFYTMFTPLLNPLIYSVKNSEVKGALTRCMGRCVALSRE
OR2T33 (Homo sapiens), sequence (Q8NG76 whole entry): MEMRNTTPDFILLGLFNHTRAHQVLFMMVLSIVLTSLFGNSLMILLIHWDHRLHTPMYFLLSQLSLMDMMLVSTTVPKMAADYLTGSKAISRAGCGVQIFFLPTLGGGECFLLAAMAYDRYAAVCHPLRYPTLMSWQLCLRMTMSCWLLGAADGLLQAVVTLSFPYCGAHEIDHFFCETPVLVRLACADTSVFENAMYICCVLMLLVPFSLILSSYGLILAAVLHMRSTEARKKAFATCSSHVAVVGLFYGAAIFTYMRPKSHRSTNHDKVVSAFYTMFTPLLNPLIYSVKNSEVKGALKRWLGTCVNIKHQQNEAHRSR
OR2V1 (Homo sapiens), sequence (Q8NHB1 whole entry): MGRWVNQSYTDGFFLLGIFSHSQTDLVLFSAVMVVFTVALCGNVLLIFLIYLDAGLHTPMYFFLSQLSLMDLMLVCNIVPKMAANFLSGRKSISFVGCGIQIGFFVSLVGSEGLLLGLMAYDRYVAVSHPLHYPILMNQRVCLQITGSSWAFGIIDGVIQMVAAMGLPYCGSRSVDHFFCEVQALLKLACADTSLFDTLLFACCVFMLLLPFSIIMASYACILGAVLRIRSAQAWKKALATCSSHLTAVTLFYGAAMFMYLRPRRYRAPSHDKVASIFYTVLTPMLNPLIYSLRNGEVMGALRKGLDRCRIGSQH
OR2T5 (Homo sapiens), sequence (Q6IEZ7 whole entry): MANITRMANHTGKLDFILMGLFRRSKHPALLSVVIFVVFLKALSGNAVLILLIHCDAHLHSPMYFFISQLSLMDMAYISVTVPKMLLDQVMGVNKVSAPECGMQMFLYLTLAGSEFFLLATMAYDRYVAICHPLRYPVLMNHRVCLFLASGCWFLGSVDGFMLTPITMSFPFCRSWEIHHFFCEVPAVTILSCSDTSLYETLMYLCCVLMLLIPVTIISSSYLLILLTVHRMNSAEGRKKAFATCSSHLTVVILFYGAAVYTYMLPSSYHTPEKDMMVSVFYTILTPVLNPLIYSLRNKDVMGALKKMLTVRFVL
OR2T6 (Homo sapiens), sequence (Q8NHC8 whole entry): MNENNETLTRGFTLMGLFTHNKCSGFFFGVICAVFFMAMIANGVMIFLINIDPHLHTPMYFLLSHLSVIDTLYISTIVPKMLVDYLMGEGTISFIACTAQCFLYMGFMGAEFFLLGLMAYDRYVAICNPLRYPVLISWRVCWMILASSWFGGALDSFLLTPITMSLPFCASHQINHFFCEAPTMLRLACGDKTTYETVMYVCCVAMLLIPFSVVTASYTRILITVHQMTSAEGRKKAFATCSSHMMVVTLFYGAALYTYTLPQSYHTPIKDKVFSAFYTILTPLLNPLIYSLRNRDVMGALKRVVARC
OR2V2 (Homo sapiens), sequence (Q96R30 whole entry): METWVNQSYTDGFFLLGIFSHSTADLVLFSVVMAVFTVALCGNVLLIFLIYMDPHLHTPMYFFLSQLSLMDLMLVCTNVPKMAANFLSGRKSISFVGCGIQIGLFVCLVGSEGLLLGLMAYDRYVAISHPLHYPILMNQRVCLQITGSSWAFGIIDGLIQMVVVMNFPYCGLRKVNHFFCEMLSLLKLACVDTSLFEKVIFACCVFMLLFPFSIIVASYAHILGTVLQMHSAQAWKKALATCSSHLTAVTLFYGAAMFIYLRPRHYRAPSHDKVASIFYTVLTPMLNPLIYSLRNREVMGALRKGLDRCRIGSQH
OR2T35 (Homo sapiens), sequence (Q8NGX2 whole entry): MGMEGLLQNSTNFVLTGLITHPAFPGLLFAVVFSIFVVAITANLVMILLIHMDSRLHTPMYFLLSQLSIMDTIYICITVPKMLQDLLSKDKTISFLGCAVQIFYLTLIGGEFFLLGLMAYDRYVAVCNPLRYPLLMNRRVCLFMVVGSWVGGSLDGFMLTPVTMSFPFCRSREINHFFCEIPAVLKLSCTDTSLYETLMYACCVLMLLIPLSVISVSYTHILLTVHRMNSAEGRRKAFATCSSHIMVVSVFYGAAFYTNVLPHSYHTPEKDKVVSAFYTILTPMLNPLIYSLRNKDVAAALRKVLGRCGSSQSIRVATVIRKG
OR2T6 C23G, sequence (as listed by the source, stated change not applied): as the sequence (Q8NHC8 whole entry) above, with C23G counted along it
OR2W1 G96V, sequence (as listed by the source, stated change not applied): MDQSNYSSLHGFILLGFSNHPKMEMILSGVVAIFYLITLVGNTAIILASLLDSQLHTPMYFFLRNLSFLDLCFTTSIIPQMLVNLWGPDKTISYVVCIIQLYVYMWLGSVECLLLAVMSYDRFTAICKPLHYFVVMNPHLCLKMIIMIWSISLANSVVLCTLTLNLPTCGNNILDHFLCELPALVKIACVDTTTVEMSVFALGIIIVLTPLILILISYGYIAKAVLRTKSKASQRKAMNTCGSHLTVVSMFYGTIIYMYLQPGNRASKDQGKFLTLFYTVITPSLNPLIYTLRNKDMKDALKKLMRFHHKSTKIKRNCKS
OR2T7 (Homo sapiens), sequence (P0C7T2 whole entry): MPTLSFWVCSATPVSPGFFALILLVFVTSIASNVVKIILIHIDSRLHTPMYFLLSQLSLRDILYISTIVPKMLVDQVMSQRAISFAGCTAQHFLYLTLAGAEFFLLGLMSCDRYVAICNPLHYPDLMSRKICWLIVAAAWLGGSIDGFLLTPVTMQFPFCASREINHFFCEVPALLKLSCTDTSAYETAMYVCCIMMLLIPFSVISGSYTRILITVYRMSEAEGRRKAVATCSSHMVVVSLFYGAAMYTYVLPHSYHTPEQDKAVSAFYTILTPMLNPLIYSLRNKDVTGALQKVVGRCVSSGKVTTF
OR2W5P (Homo sapiens), sequence (A6NFC9 whole entry): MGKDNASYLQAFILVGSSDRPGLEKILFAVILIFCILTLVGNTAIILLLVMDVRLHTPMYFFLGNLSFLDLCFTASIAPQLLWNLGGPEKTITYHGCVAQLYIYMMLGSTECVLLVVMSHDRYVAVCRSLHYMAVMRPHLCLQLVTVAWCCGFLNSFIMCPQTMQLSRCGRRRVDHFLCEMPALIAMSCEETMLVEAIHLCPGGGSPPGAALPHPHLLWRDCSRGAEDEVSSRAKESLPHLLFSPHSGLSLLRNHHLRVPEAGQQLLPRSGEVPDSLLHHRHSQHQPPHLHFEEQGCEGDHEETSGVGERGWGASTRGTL
OR2T7, sequence (as listed by the source): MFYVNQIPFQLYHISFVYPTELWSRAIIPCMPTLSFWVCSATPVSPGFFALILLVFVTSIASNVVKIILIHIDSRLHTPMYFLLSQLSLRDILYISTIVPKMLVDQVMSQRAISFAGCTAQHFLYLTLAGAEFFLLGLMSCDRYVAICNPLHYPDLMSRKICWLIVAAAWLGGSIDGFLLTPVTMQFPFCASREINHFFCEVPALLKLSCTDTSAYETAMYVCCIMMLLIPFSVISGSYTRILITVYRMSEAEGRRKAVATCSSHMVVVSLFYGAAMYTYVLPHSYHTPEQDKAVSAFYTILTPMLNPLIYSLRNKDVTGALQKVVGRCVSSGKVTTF

O=c1cc(O)c2ccccc2o1
odorant receptor agonist call (OR2W1 (Homo sapiens)): inactive

O=CC=Cc1ccccc1
odorant receptor agonist call (OR2T34 (Homo sapiens)): active

O=Cc1ccccc1
odorant receptor agonist call (OR2T34 (Homo sapiens)): inactive

Cc1cccc(C)c1
odorant receptor agonist call (OR2T4 (Homo sapiens)): inactive
odorant receptor agonist call (OR2W3 (Homo sapiens)): inactive

C=CCc1ccccc1
odorant receptor agonist call (OR2W1 (Homo sapiens)): inactive

C=CCSSCC=C
odorant receptor agonist call (OR2W1 (Homo sapiens)): inactive
odorant receptor agonist call (OR2W1 [1]): active
odorant receptor agonist call (OR2W1 [2]): active

C=CCOC(=O)Cc1ccccc1
odorant receptor agonist call (OR2T33 (Homo sapiens)): inactive
odorant receptor agonist call (OR2T34 (Homo sapiens)): inactive
odorant receptor agonist call (OR2T35 (Homo sapiens)): inactive
odorant receptor agonist call (OR2T4 (Homo sapiens)): inactive
odorant receptor agonist call (OR2T5 (Homo sapiens)): inactive
odorant receptor agonist call (OR2T5 K13R K41M G45E): inactive
odorant receptor agonist call (OR2T5 K13R L134F): inactive
odorant receptor agonist call (OR2T6 (Homo sapiens)): inactive
odorant receptor agonist call (OR2T6 C23G): inactive
odorant receptor agonist call (OR2T7): inactive
odorant receptor agonist call (OR2T8 (Homo sapiens)): inactive
odorant receptor agonist call (OR2V1 (Homo sapiens)): inactive
odorant receptor agonist call (OR2V2 (Homo sapiens)): inactive
odorant receptor agonist call (OR2W1 (Homo sapiens)): active
odorant receptor agonist call (OR2W1 G96V): inactive
odorant receptor agonist call (OR2W3 (Homo sapiens)): inactive
odorant receptor agonist call (OR2W5P (Homo sapiens)): inactive

SCc1ccco1
odorant receptor agonist call (OR2W1 (Homo sapiens)): active
odorant receptor agonist call (OR2W1 [1]): active
odorant receptor agonist call (OR2W1 [2]): active

Cc1c([N+](=O)[O-])c(C)c([N+](=O)[O-])c(C(C)(C)C)c1[N+](=O)[O-]
odorant receptor agonist call (OR2T33 (Homo sapiens)): inactive
odorant receptor agonist call (OR2T34 (Homo sapiens)): inactive
odorant receptor agonist call (OR2T35 (Homo sapiens)): inactive
odorant receptor agonist call (OR2T4 (Homo sapiens)): inactive
odorant receptor agonist call (OR2T5 (Homo sapiens)): inactive
odorant receptor agonist call (OR2T6 (Homo sapiens)): inactive
odorant receptor agonist call (OR2T7 (Homo sapiens)): inactive
odorant receptor agonist call (OR2T8 (Homo sapiens)): inactive
odorant receptor agonist call (OR2V1 (Homo sapiens)): inactive
odorant receptor agonist call (OR2V2 (Homo sapiens)): inactive
odorant receptor agonist call (OR2W1 (Homo sapiens)): inactive
odorant receptor agonist call (OR2W3 (Homo sapiens)): inactive

CSSC
odorant receptor agonist call (OR2W1 (Homo sapiens)): inactive

Cc1ccccc1O
odorant receptor agonist call (OR2W1 (Homo sapiens)): inactive

NCC(=O)c1ccccc1
odorant receptor agonist call (OR2W1 (Homo sapiens)): inactive

SCc1ccccc1
odorant receptor agonist call (OR2W1 (Homo sapiens)): active
odorant receptor agonist call (OR2W1 [1]): active
odorant receptor agonist call (OR2W1 [2]): active

COc1ccc(C=O)cc1
odorant receptor agonist call (OR2T4 (Homo sapiens)): inactive
odorant receptor agonist call (OR2W1 (Homo sapiens)): active
odorant receptor agonist call (OR2W1 [1]): active
odorant receptor agonist call (OR2W1 [2]): active
odorant receptor agonist call (OR2W3 (Homo sapiens)): inactive

O=Cc1ccco1
odorant receptor agonist call (OR2W1 (Homo sapiens)): inactive

OCc1ccco1
odorant receptor agonist call (OR2W1 (Homo sapiens)): active
odorant receptor agonist call (OR2W1 [1]): active
odorant receptor agonist call (OR2W1 [2]): inactive

C=CCc1ccc(OC)cc1
odorant receptor agonist call (OR2W1 (Homo sapiens)): active
odorant receptor agonist call (OR2W1 [1]): active
odorant receptor agonist call (OR2W1 [2]): active

Cc1ccc(O)c(C)c1
odorant receptor agonist call (OR2W1 (Homo sapiens)): inactive

CCOC(=O)Cc1ccccc1
odorant receptor agonist call (OR2W1 (Homo sapiens)): active
odorant receptor agonist call (OR2W1 [1]): active
odorant receptor agonist call (OR2W1 [2]): active

O=Cc1ccc2c(c1)OCO2
odorant receptor agonist call (OR2W1 (Homo sapiens)): active
odorant receptor agonist call (OR2W1 [1]): active
odorant receptor agonist call (OR2W1 [2]): active

CCC1CCC(=O)O1 (stereo not drawn)
odorant receptor agonist call (OR2W1 (Homo sapiens)): inactive

O=C(O)Cc1ccccc1
odorant receptor agonist call (OR2W1 (Homo sapiens)): inactive
